# Measurements collected from several papers.
# Protocols differ between the studies behind these lines.
# Read-out: cell growth or viability
SMILES,cell line,test,setting,quantity,value
N.N.[Cl][Pt][Cl],MDA-MB-468,MTT,48 h,IC50,5000 nM
CN(C)c1ccc(C(=O)NCCCCCCC(=O)NO)cc1,HBL1,ATP luminescence,"0.1 µM, 5 days",viability,125%
N.N.[Cl][Pt][Cl],MDA-MB-468,MTT,"48 h, dark",IC50,6970 nM
Cn1cc2cc(C(F)(F)c3nnc4ccc(-c5cnn(C6CC6)c5)nn34)c(F)cc2n1,KATO III,CCK-8,72 h,IC50,> 1000 nM
N.N.[Cl][Pt][Cl],BEAS-2B,MTT,24 h,IC50,> 100000 nM
COc1c(C)c2c(c(O)c1C/C=C(\C)CCC(=O)O)C(=O)OC2,MDA-MB-468,,,IC50,417 nM
N.N.[Cl][Pt][Cl],HBL1,ATP luminescence,72 h,IC50,1310 nM
O=C(CCCCCCNC(=O)c1cnc(N(c2ccccc2)c2ccccc2)nc1)NO,MV4-11,ATP luminescence,72 h,EC50,713 nM
